Consider nine compounds from ChEMBL document CHEMBL1148216, “New nardosinanes and 19-oxygenated ergosterols from the soft coral Nephthea armata collected in Taiwan” (J Nat Prod, 2004).

A value given as a limit tells only on which side of the number the result lay.

Holding throughout (assay type): functional, cell-based
For experiment [1], the system named is P388. Description: Cytotoxicity against mouse P388 cells. The method in brief:
(§1)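 Cytotoxicity was run by a previously described procedure, with mithramycin as the positive control, and IC50 values were derived. P-388 cells were a gift from an academic laboratory, and the A549 and HT-29 cells were obtained from a culture collection.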

Experiment [2] has as its system A549. Nature of the experiment: Cytotoxicity against human A549 cells. The gist of the method:
as §1

The subject of experiment [3] is HT-29. Description: Cytotoxicity against human HT29 cells. The method in brief: as §1

Regarding `CO[C@@H]1O[C@H]2CCC3=C[C@@H](O)C[C@H](C)[C@@]3(C)[C@H]2[C@@H]1C` [ARMATIN D], the IC50 in experiment [1], in experiment [2] and in experiment [3] was above 50 µM throughout.
As to `CO[C@@H]1O[C@H]2CCC3=CC(=O)C[C@H](C)[C@@]3(C)[C@H]2[C@@H]1C` [ARMATIN E], the IC50 in experiment [1], in experiment [2] and in experiment [3] was above 50 µM throughout.
`C=C(CC[C@@H](C)[C@H]1CC[C@H]2[C@@H]3C[C@H]4O[C@]45C[C@@H](O)CC[C@]5(COC(C)=O)[C@H]3CC[C@]12C)C(C)C` [ARMATINOL A]: the IC50 in experiment [1] was determined as 6.1 µM; in experiment [2] it was 7.6 µM; in experiment [3] it was 6.5 µM.
For `C[C@@H]1C(=O)O[C@H]2CCC3=CC(=O)C[C@H](C)[C@@]3(C)[C@H]21`, in that order: above 50 µM, above 50 µM and above 50 µM.
For `CO[C@H]1O[C@@H]2CCC3=C[C@@H](O)C[C@H](C)[C@@]3(C)[C@H]2[C@@H]1C` [ARMATIN C], in that order: above 50 µM, above 50 µM and above 50 µM.
For `C[C@H]1[C@H]2[C@@H](CCC3=C[C@@H](O)C[C@H](C)[C@]32C)O[C@@H]1O` [ARMATIN A], in that order: above 50 µM, above 50 µM and above 50 µM.
`CO[C@H](C(=O)[C@@H](O)[C@@H](C)O)[C@@H]1Cc2cc3cc(O[C@H]4C[C@@H](O[C@@H]5C[C@@H](O)[C@H](O)[C@@H](C)O5)[C@H](O)[C@@H](C)O4)c(C)c(O)c3c(O)c2C(=O)[C@H]1O[C@H]1C[C@@H](O[C@@H]2C[C@@H](O)[C@@H](O[C@@H]3C[C@](C)(O)[C@H](O)[C@@H](C)O3)[C@@H](C)O2)[C@H](O)[C@@H](C)O1` [PLICAMYCIN]: the values for the IC50 in experiment [1], in experiment [2] and in experiment [3] were 0.1 µM, 0.2 µM and 0.3 µM, respectively.
With `C=C(CC[C@@H](C)[C@H]1CC[C@H]2[C@@H]3C[C@@H](O)[C@@]4(O)C[C@@H](O)CC[C@]4(COC(C)=O)[C@H]3CC[C@]12C)C(C)C` [ARMATINOL B], the IC50 in experiment [1] was found to be 3.2 µM; in experiment [3], 3.1 µM.
For the compound `C[C@@H]1C(=O)O[C@@H]2CCC3=C[C@@H](O)C[C@H](C)[C@@]3(C)[C@@H]12` [ARMATIN B], the half-inhibitory concentration (IC50) in experiment [1], in experiment [2] and in experiment [3] was above 50 µM throughout.

Usually IC50 stands for the concentration at which inhibition is half-maximal.
